Measured values as given in ChEMBL document CHEMBL4665879, “Design, synthesis and evaluation of a baicalin and berberine hybrid compound as therapeutic agent for ulcerative colitis” (2020).
Activity calls are given as the source filed them. The calls are words filed in the database; no cut-off is given here.

What was measured:
[1] = system: Candida albicans; assay: Antifungal activity against Candida albicans 98001 after 24 hrs by microdilution method; assay type: functional, organism-based
How it was run: (§1)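 Broth microdilution in Mueller Hinton medium, drug media diluted 1:2.5 to 1:640 and sterilized with circulating steam; pure water as control. Four to five colonies grown in nutrient broth 8 h at 37 °C and diluted to 1.5×10^5 CFU/mL. 0.1 ml per well, incubated 37 °C for 24 h; MIC read by observation.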

[2] = system: Mus musculus; assay: Anti-ulcerative colitis activity in DSS-induced BALB/c mouse ulcerative colitis model assessed as colon length at 50 mg/kg administrated for 14 days (reference value: 8.350 +/- 1.111 cm); assay type: functional; conditions: time 14 day
How it was run: (§2)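 Male SPF BALB/c mice (18–22 g), n = 8 per group. Colitis induced with freshly prepared 5% DSS (MW 36,000–50,000) in pure water as drinking water ad libitum for 7 days. Treatment at 50 mg/kg ran from day 1 for 14 days; control and model groups received pure water. Mice sacrificed after 14 days of treatment. Data as means ± S.E.M.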

[3] = system: Mus musculus; assay: Anti-ulcerative colitis activity in DSS-induced BALB/c mouse ulcerative colitis model assessed as inhibited inflammation in colon at 50 mg/kg administrated for 14 days by H and E staining analysis; assay type: functional, organism-based; conditions: time 14.0 day; how it was run: as §2
[4] = system: Pseudomonas aeruginosa; assay: Antibacterial activity against Pseudomonas aeruginosa 10211 incubated for 24 hrs; assay type: functional, organism-based; how it was run: as §1
[5] = system: Mus musculus; assay: Anti-inflammatory activity against DSS-induced ulcerative colitis BALB/c mouse model assessed as reduction in mast cells infiltration in colon tissue at 50 mg/kg administrated for 14 days by aldehyde-fuchsin orange G staining based assay; assay type: functional, organism-based; conditions: time 14.0 day; how it was run: as §2
[6] = system: Staphylococcus aureus; assay: Antibacterial activity against Staphylococcus aureus 261112-5 after 24 hrs by microdilution method; assay type: functional, organism-based; how it was run: as §1
[7] = system: Mus musculus; assay: Anti-ulcerative colitis activity in DSS-induced BALB/c mouse ulcerative colitis model assessed as decrease in histological scores at 50 mg/kg administrated for 14 days by H and E staining analysis; assay type: functional, organism-based; conditions: time 14.0 day; how it was run: as §2
[8] = system: Mus musculus; assay: Anti-ulcerative colitis activity in DSS-induced BALB/c mouse ulcerative colitis model assessed as promoted regeneration of intestinal mucosa at 50 mg/kg administrated for 14 days by H and E staining analysis; assay type: functional, organism-based; conditions: time 14.0 day; how it was run: as §2
[9] = system: Mus musculus; assay: Anti-ulcerative colitis activity in DSS-induced BALB/c mouse ulcerative colitis model of assessed as reduction in disease activity index at 50 mg/kg administrated for 14 days; assay type: functional, organism-based; conditions: time 14.0 day; how it was run: as §2
[10] = system: Mus musculus; assay: Anti-ulcerative colitis activity in DSS-induced BALB/c mouse ulcerative colitis model assessed as colon length/colon weight ratio at 50 mg/kg administrated for 14 days (reference value: 22.608 +/- 2.655 cm/g); assay type: functional; conditions: time 14 day; how it was run: as §2
[11] = system: Mus musculus; assay: Anti-ulcerative colitis activity in DSS-induced BALB/c mouse ulcerative colitis model assessed as colon weight at 50 mg/kg administrated for 14 days (reference value: 0.369 +/- 0.023 g); assay type: functional; conditions: time 14 day; how it was run: as §2
[12] = system: Mus musculus; assay: Anti-inflammatory activity against DSS-induced ulcerative colitis BALB/c mouse model assessed as reduction in MPO activity in colon tissue at 50 mg/kg administrated for 14 days by colorimetric method; assay type: functional, organism-based; conditions: time 14.0 day; how it was run: as §2
[13] = system: Mus musculus; assay: Anti-inflammatory activity against DSS-induced ulcerative colitis BALB/c mouse model assessed as increase in SOD levels in colon tissue at 50 mg/kg administrated for 14 days by xanthine oxidase based method; assay type: functional, organism-based; conditions: time 14.0 day; how it was run: as §2
[14] = system: Escherichia coli; assay: Antibacterial activity against Escherichia coli 44113-5 after 24 hrs by microdilution method; assay type: functional, organism-based; how it was run: as §1
[15] = system: Mus musculus; assay: Anti-inflammatory activity against DSS-induced ulcerative colitis BALB/c mouse model assessed as reduction in IL-6 protein expression in colon tissue at 50 mg/kg administrated for 14 days by Western blot analysis; assay type: functional, organism-based; conditions: time 14.0 day; how it was run: as §2
[16] = system: Mus musculus; assay: Anti-ulcerative colitis activity in DSS-induced BALB/c mouse ulcerative colitis model assessed as reduction in colon damage at 50 mg/kg administrated for 14 days by H and E staining analysis; assay type: functional, organism-based; conditions: time 14.0 day; how it was run: as §2
[17] = system: Mus musculus; assay: Anti-inflammatory activity against DSS-induced ulcerative colitis BALB/c mouse model assessed as reduction in IL-6 mRNA expression in colon tissue at 50 mg/kg administrated for 14 days by RT-qPCR analysis; assay type: functional, organism-based; conditions: time 14.0 day; how it was run: as §2
[18] = system: Streptococcus pyogenes; assay: Antibacterial activity against streptococcus hemolyticus 32210 after 24 hrs by microdilution method; assay type: functional, organism-based; how it was run: as §1
[19] = system: Mus musculus; assay: Anti-inflammatory activity against DSS-induced ulcerative colitis BALB/c mouse model assessed as reduction in TNF-alpha mRNA expression in colon tissue at 50 mg/kg administrated for 14 days by RT-qPCR analysis; assay type: functional, organism-based; conditions: time 14.0 day; how it was run: as §2
[20] = system: Mus musculus; assay: Anti-inflammatory activity against DSS-induced ulcerative colitis BALB/c mouse model assessed as reduction in TNF-alpha protein expression in colon tissue at 50 mg/kg administrated for 14 days by Western blot analysis; assay type: functional, organism-based; conditions: time 14.0 day; how it was run: as §2
[21] = system: Mus musculus; assay: Anti-inflammatory activity against DSS-induced ulcerative colitis BALB/c mouse model assessed as reduction in IL-1beta mRNA expression in colon tissue at 50 mg/kg administrated for 14 days by RT-qPCR analysis; assay type: functional, organism-based; conditions: time 14.0 day; how it was run: as §2
[22] = system: Salmonella enterica subsp. enterica serovar Paratyphi B; assay: Antibacterial activity against Salmonella paratyphi B 0039 after 24 hrs by microdilution method; assay type: functional, organism-based; conditions: 39
How it was run: (§3)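 Test agents diluted in culture medium at ratios 1:2.5 to 1:640 (twofold series) and steam-sterilized; pure water as control. Inoculum from 4–5 colonies grown in nutrient broth 8 h at 37 °C, then diluted to 1.5×10^5 CFU/mL. Broth microdilution in 96-well plate, 0.1 ml strain suspension per well, 37 °C 24 h; MIC read visually.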

[23] = system: Salmonella typhi; assay: Antibacterial activity against Typhoid bacillus 50071-16 after 24 hrs by microdilution method; assay type: functional, organism-based; conditions: Salmonella enterica subsp. enterica serovar Typhi; how it was run: as §3
[24] = system: Mus musculus; assay: Anti-ulcerative colitis activity in DSS-induced BALB/c mouse ulcerative colitis model assessed as decrease in spleen weight at 50 mg/kg administrated for 14 days; assay type: functional, organism-based; conditions: time 14.0 day; how it was run: as §2
[25] = system: Streptococcus pneumoniae; assay: Antibacterial activity against Streptococcus pneumoniae 32215 after 24 hrs by microdilution method; assay type: functional, organism-based; how it was run: as §1
[26] = system: Mus musculus; assay: Anti-inflammatory activity against DSS-induced ulcerative colitis BALB/c mouse model assessed as reduction in colon macroscopic scores at 50 mg/kg administrated for 14 days; assay type: functional, organism-based; conditions: time 14.0 day; how it was run: as §2
[27] = system: Mus musculus; assay: Anti-inflammatory activity against DSS-induced ulcerative colitis BALB/c mouse model assessed as reduction in IL-1beta protein expression in colon tissue at 50 mg/kg administrated for 14 days by Western blot analysis; assay type: functional, organism-based; conditions: time 14.0 day; how it was run: as §2
[28] = system: Mus musculus; assay: Anti-ulcerative colitis activity in DSS-induced BALB/c mouse ulcerative colitis model assessed as increase in cecum weight at 50 mg/kg administrated for 14 days; assay type: functional, organism-based; conditions: time 14.0 day; how it was run: as §2

| Structure (SMILES) | Activity [1] | Activity [2] [cm] | Activity [4] | Activity [6] | Activity [9] | Ratio [10] | Activity [11] [g] | Activity [14] | Activity [15] | Activity [16] | Activity [17] | Activity [18] | Activity [19] | Activity [20] | Activity [21] | Activity [22] | Activity [23] | Activity [24] | Activity [25] | Activity [27] | other results |
| --- | --- | --- | --- | --- | --- | --- | --- | --- | --- | --- | --- | --- | --- | --- | --- | --- | --- | --- | --- | --- | --- |
| COc1ccc2cc3[n+](cc2c1OCCCCOC(=O)[C@H]1O[C@@H](Oc2cc4oc(-c5ccccc5)cc(=O)c4c(O)c2O)[C@H](O)[C@@H](O)[C@@H]1O)CCc1cc2c(cc1-3)OCO2 | Active | 9.288 | Active | Active | Active | 29.769 | 0.311 | Active | Active | Active | Active | Active | Active | Active | Active | Active | Active | Active | Active | Active | Activity [3]: Active; Activity [5]: Active; Activity [7]: Active; Activity [8]: Active; Activity [12]: Active; Activity [13]: Active; Activity [26]: Active; Activity [28]: Active |
| O=C(O)[C@H]1O[C@@H](Oc2cc3oc(-c4ccccc4)cc(=O)c3c(O)c2O)[C@H](O)[C@@H](O)[C@@H]1O [BAICALIN] | inactive | 8.74 | inactive | inactive | inactive | 24.172 | 0.369 | inactive | inactive | inactive | inactive | inactive | inactive | inactive | inactive | inactive | inactive | inactive | inactive | inactive | Activity [28]: inactive |
| COc1ccc2cc3[n+](cc2c1OC)CCc1cc2c(cc1-3)OCO2.[Cl-] [BERBERINE CHLORIDE] | Active | 8.95 | Active | Active | Active | 28.175 | 0.315 | Active | Active | Active | Active | Active | Active | Active | Active | Active | Active | inactive | Active | Active | Activity [3]: Active; Activity [5]: Active; Activity [7]: Active; Activity [8]: Active; Activity [12]: Active; Activity [28]: Active |
